The results in this text go back to ChEMBL document CHEMBL2440037, “GluK1 antagonists from 6-(carboxy)phenyl decahydroisoquinoline derivatives. SAR and evaluation of a prodrug strategy for oral efficacy in pain models” (Bioorg Med Chem Lett, 2013).

The term Ki denotes the equilibrium dissociation constant of an inhibitor or competing ligand from its target. In general, AUC(0-inf) refers to total exposure, with the tail of the curve extrapolated. A higher AUC(0-inf) goes with high exposure. A word on the Cmax: it is the maximum level reached in the sampled fluid or tissue. Usually Tmax stands for the time from dosing to the highest level. What is called bioavailability is dose-corrected exposure relative to a reference, in per cent.

A value given as a limit tells only on which side of the number the result lay.

For data set [1], the target named is Glutamate receptor ionotropic, kainate 1 (Homo sapiens, UniProt P39086). Description: Binding affinity to GluK1 receptor (unknown origin).
Glutamate receptor ionotropic, kainate 1, sequence (P39086 whole entry): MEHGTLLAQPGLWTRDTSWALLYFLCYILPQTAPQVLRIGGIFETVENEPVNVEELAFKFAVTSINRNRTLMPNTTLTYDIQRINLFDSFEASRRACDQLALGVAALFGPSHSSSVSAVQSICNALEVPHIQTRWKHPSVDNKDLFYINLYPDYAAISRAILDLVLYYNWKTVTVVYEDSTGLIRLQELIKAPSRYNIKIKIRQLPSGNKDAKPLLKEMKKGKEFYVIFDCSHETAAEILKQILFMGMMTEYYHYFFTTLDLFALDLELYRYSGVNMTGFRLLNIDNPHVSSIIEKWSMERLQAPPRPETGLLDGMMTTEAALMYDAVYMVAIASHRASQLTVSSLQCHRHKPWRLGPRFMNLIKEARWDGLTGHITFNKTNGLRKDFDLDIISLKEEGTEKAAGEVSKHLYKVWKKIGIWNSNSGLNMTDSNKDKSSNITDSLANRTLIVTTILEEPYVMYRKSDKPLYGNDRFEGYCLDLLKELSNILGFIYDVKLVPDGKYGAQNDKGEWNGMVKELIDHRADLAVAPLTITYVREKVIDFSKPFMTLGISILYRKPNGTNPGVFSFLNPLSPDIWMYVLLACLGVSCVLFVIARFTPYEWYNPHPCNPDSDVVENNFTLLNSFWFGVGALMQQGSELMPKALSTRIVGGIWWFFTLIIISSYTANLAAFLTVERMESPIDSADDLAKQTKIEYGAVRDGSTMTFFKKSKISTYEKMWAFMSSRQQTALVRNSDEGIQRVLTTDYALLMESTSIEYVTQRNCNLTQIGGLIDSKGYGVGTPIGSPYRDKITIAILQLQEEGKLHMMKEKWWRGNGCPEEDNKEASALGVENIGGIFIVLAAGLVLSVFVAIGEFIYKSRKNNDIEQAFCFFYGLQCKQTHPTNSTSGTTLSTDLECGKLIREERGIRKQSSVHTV
Another data set addresses Glutamate receptor 2 (Homo sapiens, UniProt P42262). Description: Binding affinity to GluA2 receptor (unknown origin).
Data set [2] is described as follows: AUC (0 to infinity) in Fischer rat at 10 mg/kg, po. Set-up: time infinity, dose 10 mg/kg, route oral. The following applies: plasma. The class given is ADME, organism-based. The gist of the method: (§1)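 Fischer rats; amino acid dosed orally as diethyl ester hydrochloride salt, 30 mg/kg (one entry at 10 mg/kg), three rats per time point. Amino acid plasma levels measured: AUC 0 to infinity, Cmax as maximum observed concentration, Tmax as time at Cmax. %F is amino acid exposure after oral ester dosing relative to the amino acid given iv.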

A short description of data set [3]: Cmax in Fischer rat at 10 mg/kg, po. The class given is ADME, organism-based. Also on record: dose 10 mg/kg, route oral. The note with it: in vivo. The gist of the method: as §1
Data set [4] is described as follows: Tmax in Fischer rat at 10 mg/kg, po. Type of data set: ADME, organism-based. Also on record: dose 10 mg/kg, route oral. The note with it: in vivo. In short, it runs like this:
as §1

Data set [5] can be described thus: Oral bioavailability in Fischer rat at 10 mg/kg. Type of data set: ADME, organism-based. The following applies: in vivo. In short, it runs like this: as §1
The nature of data set [6]: Oral bioavailability in Fischer rat at 30 mg/kg. The class given is ADME, organism-based. The note with it: in vivo. In short, it runs like this:
as §1

A short description of data set [7]: Tmax in Fischer rat at 30 mg/kg, po. Type of data set: ADME, organism-based. Set-up: dose 30 mg/kg, route oral. The note with it: in vivo. The gist of the method:
as §1

A short description of data set [8]: Cmax in Fischer rat at 30 mg/kg, po. Type of data set: ADME, organism-based. The following applies: in vivo. Set-up: dose 30 mg/kg, route oral. In short, it runs like this:
as §1

In data set [9] the test system is Rattus norvegicus. Kind of data set: Neurotoxicity in po dosed rat assessed as sedative effect by rotorod test. Type of data set: toxicity, organism-based. The following applies: in vivo. In short, it runs like this:
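Rotorod test in rats for sedative or ataxic effects; amino acid given p.o. as diethyl ester hydrochloride salt at several doses, N = 8, vehicle controls N = 8; minimal effective dose (MED) reported.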
In general terms: In the rotarod test animals must keep their balance on a rotating rod.

Data set [10] can be described thus: AUC (0 to infinity) in Fischer rat at 30 mg/kg, po. The class given is ADME, organism-based. The following applies: plasma. Set-up: time infinity, dose 30 mg/kg, route oral. In short, it runs like this:
as §1

Data set [11] deals with Rattus norvegicus. Kind of data set: Analgesic activity in rat assessed as reversal of formalin-induced pain at 30 mg/kg, po. The class given is functional. In short, it runs like this: (§2)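 Rat formalin pain model; amino acid given p.o. as diethyl ester hydrochloride salt at 30 mg/kg (one entry at 100 mg/kg), N = 8–9; vehicle controls N = 8–12. Read-out is % reversal of formalin-induced pain.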

Data set [12] concerns Rattus norvegicus. Description: Antihyperalgesic activity against carrageenan-induced thermal hyperalgesia in po dosed rat. The class given is functional. The following applies: read-out: MED. In short, it runs like this:
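Rat carrageenan-induced thermal hyperalgesia; amino acid given p.o. as diethyl ester hydrochloride salt at several doses, N = 6 per group; vehicle controls N = 6. Reported as minimal effective dose (MED).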

The test system of data set [13] is Rattus norvegicus. Kind of data set: Analgesic activity in rat assessed as reversal of formalin-induced pain at 100 mg/kg, po. The class given is functional. The gist of the method: as §2

Glutamate receptor 2, sequence (P42262 whole entry): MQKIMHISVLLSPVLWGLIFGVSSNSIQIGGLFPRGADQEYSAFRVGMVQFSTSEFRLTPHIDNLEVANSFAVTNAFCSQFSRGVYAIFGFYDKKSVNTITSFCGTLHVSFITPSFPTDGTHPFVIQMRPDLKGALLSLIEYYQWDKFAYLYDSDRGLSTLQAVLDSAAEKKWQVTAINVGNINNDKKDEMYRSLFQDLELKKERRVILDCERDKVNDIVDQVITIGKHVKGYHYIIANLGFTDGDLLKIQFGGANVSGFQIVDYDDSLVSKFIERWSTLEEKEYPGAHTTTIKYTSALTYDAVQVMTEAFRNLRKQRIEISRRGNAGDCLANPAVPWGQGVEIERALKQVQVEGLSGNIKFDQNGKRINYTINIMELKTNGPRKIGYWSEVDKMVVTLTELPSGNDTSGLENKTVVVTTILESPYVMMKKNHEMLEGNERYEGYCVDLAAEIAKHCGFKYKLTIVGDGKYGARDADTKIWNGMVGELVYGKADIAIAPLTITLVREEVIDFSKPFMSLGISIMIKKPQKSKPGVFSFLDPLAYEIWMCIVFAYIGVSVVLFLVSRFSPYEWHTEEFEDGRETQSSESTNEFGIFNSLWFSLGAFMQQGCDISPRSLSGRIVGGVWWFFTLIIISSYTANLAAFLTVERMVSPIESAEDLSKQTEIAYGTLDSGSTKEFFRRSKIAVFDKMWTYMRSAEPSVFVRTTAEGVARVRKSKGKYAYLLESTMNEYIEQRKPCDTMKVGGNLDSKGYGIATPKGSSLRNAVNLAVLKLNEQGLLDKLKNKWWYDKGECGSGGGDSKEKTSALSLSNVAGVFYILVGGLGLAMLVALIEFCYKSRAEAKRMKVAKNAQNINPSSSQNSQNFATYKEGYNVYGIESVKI

On to `O=C(O)c1cccc(C[C@H]2CC[C@H]3CN[C@H](C(=O)O)C[C@H]3C2)c1`, for which the Ki in data set [1] stood at 16 µM; at Glutamate receptor 2 it was 149 µM.
The matching figures for `Cc1cccc(C(=O)O)c1O[C@H]1CC[C@H]2CN[C@H](C(=O)O)C[C@H]2C1`: 228 µM and 818 µM.
The matching figures for `COc1ccc(O[C@H]2CC[C@H]3CN[C@H](C(=O)O)C[C@H]3C2)c(C(=O)O)c1`: 19 µM and 87 µM.
The matching figures for `Cc1ccc(O[C@H]2CC[C@H]3CN[C@H](C(=O)O)C[C@H]3C2)c(C(=O)O)c1`: 9.9 µM and 107 µM.
For the compound `O=C(O)c1cc(Cl)ccc1N[C@H]1CC[C@H]2CN[C@H](C(=O)O)C[C@H]2C1`, the inhibition constant Ki turned out to be 3.6 µM in data set [1] and 3.3 µM at Glutamate receptor 2.
The matching figures for `O=C(O)c1cc(Cl)ccc1S[C@H]1CC[C@H]2CN[C@H](C(=O)O)C[C@H]2C1`: 3.7 µM and 42 µM.
The matching figures for `O=C(O)c1cc(Cl)ccc1O[C@H]1CC[C@H]2CN[C@H](C(=O)O)C[C@H]2C1`: 1.5 µM and 19 µM.
The matching figures for `O=C(O)c1c(F)cccc1O[C@H]1CC[C@H]2CN[C@H](C(=O)O)C[C@H]2C1`: 9.7 µM and 93 µM.
As to `O=C(O)c1ccccc1O[C@H]1CC[C@H]2CN[C@H](C(=O)O)C[C@H]2C1`, the Ki in data set [1] was 2.3 µM; at Glutamate receptor 2 it was 70 µM.
The matching figures for `O=C(O)c1ccccc1S[C@H]1CC[C@H]2CN[C@H](C(=O)O)C[C@H]2C1`: 0.8 µM and 15 µM.
On Glutamate receptor 2, `O=C(O)c1ccccc1N[C@H]1CC[C@H]2CN[C@H](C(=O)O)C[C@H]2C1` had a Ki of 77 µM.
For the compound `O=C(O)c1ccccc1C[C@H]1CC[C@H]2CN[C@H](C(=O)O)C[C@H]2C1`, the Ki in data set [1] amounted to 67 µM; at Glutamate receptor 2, 29600 µM.
The matching figures for `O=C(O)c1cccc(O[C@H]2CC[C@H]3CN[C@H](C(=O)O)C[C@H]3C2)c1`: 6 µM and 44 µM.
`O=C(O)c1cccc(S[C@H]2CC[C@H]3CN[C@H](C(=O)O)C[C@H]3C2)c1` had a Ki on Glutamate receptor 2 of 9 µM. This counts as single-digit micromolar.
Take `O=C(O)c1cccc(N[C@H]2CC[C@H]3CN[C@H](C(=O)O)C[C@H]3C2)c1`: the Ki in data set [1] is 8 µM; on Glutamate receptor 2, 238 µM.
For the compound `O=C(O)c1ccc(O[C@H]2CC[C@H]3CN[C@H](C(=O)O)C[C@H]3C2)cc1`, the Ki turned out to be 267 µM in data set [1] and 913 µM on Glutamate receptor 2.
The matching figures for `O=C(O)c1ccc(S[C@H]2CC[C@H]3CN[C@H](C(=O)O)C[C@H]3C2)cc1`: 19 µM and 418 µM.
As to `O=C(O)c1ccc(N[C@H]2CC[C@H]3CN[C@H](C(=O)O)C[C@H]3C2)cc1`, the inhibition constant (Ki) on Glutamate receptor 2 worked out at 1420 µM.
As for `Cl.O=C(O)c1ccc(C[C@H]2CC[C@H]3CN[C@H](C(=O)O)C[C@H]3C2)cc1`, the AUC(0-inf) in data set [2] came to 1510 ng·h/mL. For the same compound, in data set [3], the Cmax was 539 ng/mL. At Glutamate receptor 2, the Ki turned out to be 553 µM. Moreover, the Tmax in data set [4] was determined as 60 min. In [5], this compound returned a bioavailability of 62.5%.
With `O=C(O)c1cccc(Cl)c1O[C@H]1CC[C@H]2CN[C@H](C(=O)O)C[C@H]2C1`, the Ki in [1] is 316 µM; at Glutamate receptor 2, 1470 µM.
The matching figures for `O=C(O)c1ccc(-c2ccccc2)cc1O[C@H]1CC[C@H]2CN[C@H](C(=O)O)C[C@H]2C1`: 0.5 µM and 8.8 µM.
As for `COc1ccc(C(=O)O)c(O[C@H]2CC[C@H]3CN[C@H](C(=O)O)C[C@H]3C2)c1`, the Ki came to 6.2 µM in data set [1] and 111 µM on Glutamate receptor 2.
The matching figures for `Cc1ccc(C(=O)O)c(O[C@H]2CC[C@H]3CN[C@H](C(=O)O)C[C@H]3C2)c1`: 5.9 µM and 89 µM.
The matching figures for `O=C(O)c1ccc(Cl)cc1S[C@H]1CC[C@H]2CN[C@H](C(=O)O)C[C@H]2C1`: 1.3 µM and 22 µM.
The matching figures for `O=C(O)c1ccc(Cl)cc1O[C@H]1CC[C@H]2CN[C@H](C(=O)O)C[C@H]2C1`: 2.1 µM and 151 µM.
For the compound `O=C(O)c1cc(-c2ccccc2)ccc1O[C@H]1CC[C@H]2CN[C@H](C(=O)O)C[C@H]2C1`, the Ki was determined as 11 µM in [1] and 172 µM on Glutamate receptor 2.
`CCOC(=O)c1ccccc1O[C@H]1CC[C@H]2CN[C@H](C(=O)OCC)C[C@H]2C1.Cl`: the bioavailability in [6] turned out to be 75.3%. In addition, the Tmax in data set [7] was determined as 30 min. The compound further displayed a peak concentration (Cmax) in data set [8] of 9200 ng/mL. The MED in the data set on Rattus norvegicus [9] was above 30 mg/kg. In data set [10], this compound came in with an AUC(0-inf) of 24700 ng·h/mL. In addition, in the data set with Rattus norvegicus [11], the Activity turned out to be 21.8%. Further, the minimal effective dose with Rattus norvegicus [12] is 10 mg/kg.
Consider `CCOC(=O)c1ccc(C[C@H]2CC[C@H]3CN[C@H](C(=O)OCC)C[C@H]3C2)cc1.Cl`, for which the MED in the data set with Rattus norvegicus [9] is above 30 mg/kg. Besides, the Activity with Rattus norvegicus [11] is 13.4%. Moreover, the minimal effective dose with Rattus norvegicus [12] amounted to 10 mg/kg.
Regarding `CCOC(=O)c1ccccc1S[C@H]1CC[C@H]2CN[C@H](C(=O)OCC)C[C@H]2C1.Cl`, the bioavailability in data set [6] was found to be 38.8%. Further, the Tmax in data set [7] came to 30 min. In data set [8], the peak level (Cmax) was 2980 ng/mL. Further, in the data set with Rattus norvegicus [9], the MED was above 100 mg/kg. The compound further returned a total exposure AUC(0-inf) in data set [10] of 7530 ng·h/mL. Also, the Activity in the data set on Rattus norvegicus [13] is reported as 49.4%. For the same compound, the minimal effective dose in the data set with Rattus norvegicus [12] came to 10 mg/kg.
`CCOC(=O)c1ccc(Cl)cc1O[C@H]1CC[C@H]2CN[C@H](C(=O)OCC)C[C@H]2C1.Cl`: the bioavailability in [6] amounted to 32.9%. In addition, the Tmax in [7] is 30 min. The Cmax in [8] was 6450 ng/mL. Moreover, the MED in the data set on Rattus norvegicus [9] was above 30 mg/kg. In data set [10], this compound had an AUC(0-inf) of 9190 ng·h/mL. Besides, the Activity in the data set on Rattus norvegicus [11] came to 14.9%. Also, the minimal effective dose with Rattus norvegicus [12] was above 10 mg/kg.
For the compound `CCOC(=O)c1ccc(-c2ccccc2)cc1O[C@H]1CC[C@H]2CN[C@H](C(=O)OCC)C[C@H]2C1.Cl`, the bioavailability in data set [6] came to 22.2%. Moreover, the Tmax in data set [7] came to 60 min. In data set [8], this compound registered a maximum concentration (Cmax) of 2700 ng/mL. In addition, the AUC(0-inf) in data set [10] came to 7230 ng·h/mL.
